Calls of active or inactive are those of the source. The calls are words filed in the database; no cut-off is given here.
How the values were obtained:
[1] = test system: Peritoneal macrophage; test: Anti-inflammatory activity in ICR mouse peritoneal macrophages assessed inhibition of LPS-induced TNF-alpha production at 10 uM preincubated for 30 to 60 mins followed by LPS stimulation measured after 24 hrs by ELISA; type: functional, cell-based
How it was run: (§1)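 Primary peritoneal macrophages from thioglycollate-elicited ICR mice (3 mL i.p.), collected by PBS lavage and cultured in RPMI-1640 at 37 °C, 5% CO2. Plated at 4*10⁵ cells/well and grown 24 h. Pretreated with compound (30–60 min; screen at 10, dose-response 0.5–10), then LPS for 24 h. TNF-α in the conditioned medium measured by ELISA and expressed relative to LPS alone; DMSO as vehicle.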

[2] = test system: Mus musculus; test: Anti-inflammatory activity in LPS-induced C57BL/6 mouse model of acute lung injury assessed as decrease in inflammatory infiltration in lung tissue at 15 mg/kg, ip pretreated for 30 mins followed by LPS challenge measured after 6 hrs by hematoxylin and eosin staining-based light microscopic analysis; type: functional, organism-based; conditions: C57/BL6
[3] = test system: Mus musculus; test: Anti-inflammatory activity in LPS-induced C57BL/6 mouse model of acute lung injury assessed as decrease in TNF-alpha production in lung tissue at 15 mg/kg, ip pretreated for 30 mins followed by LPS challenge measured after 6 hrs by immumohistochemical staining-based light microscopic analysis; type: functional, organism-based; conditions: C57/BL6
How it was run: (§2)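 Male C57BL/6 mice, 18–22 g, n = 7 per group. Compound given i.p. 15 mg/kg in 200 µL, or vehicle, 30 min before intratracheal LPS 5 mg/kg; killed 6 h later. Paraffin lung sections, 5 µm, treated with H2O2, blocked in 5% BSA, then primary anti-CD68 or anti-TNF-α overnight at 4 °C. HRP secondary 2 h at 37 °C, DAB stain, light microscopy at 200×.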

[4] = test system: Mus musculus; test: Anti-inflammatory activity in LPS-induced C57BL/6 mouse model of acute lung injury assessed as inhibition of IL-6 levels in BALF at 20 mg/kg, ip pretreated for 30 mins followed by LPS challenge measured after 6 hrs by ELISA; type: functional, organism-based; conditions: C57/BL6
How it was run: (§3)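 ALI model in male C57BL/6 mice: i.p. pretreatment 30 min before intratracheal LPS (5 mg/kg), euthanasia at 6 h. BALF spun at 1000 rpm for 10 min and the supernatant kept; plasma also collected. IL-6 and TNF-α measured by ELISA as pg/ml, mean ± SEM, n = 7.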

[5] = test system: Mus musculus; test: Anti-inflammatory activity in LPS-induced C57BL/6 mouse model of acute lung injury assessed as decrease in CD68 production in lung tissue at 15 mg/kg, ip pretreated for 30 mins followed by LPS challenge measured after 6 hrs by immumohistochemical staining-based light microscopic analysis; type: functional, organism-based; conditions: C57/BL6; how it was run: as §2
[6] = test system: Mus musculus; test: Anti-inflammatory activity in LPS-induced C57BL/6 mouse model of acute lung injury assessed as inhibition of IL-6 levels in plasma at 20 mg/kg, ip pretreated for 30 mins followed by LPS challenge measured after 6 hrs by ELISA; type: functional, organism-based; conditions: C57/BL6; how it was run: as §3
[7] = test system: Mus musculus; test: Anti-inflammatory activity in LPS-induced C57BL/6 mouse model of acute lung injury assessed as inhibition of TNF-alpha mRNA levels in lung tissue at 20 mg/kg, ip pretreated for 30 mins followed by LPS challenge measured after 6 hrs by RT-PCR analysis; type: functional, organism-based; conditions: C57/BL6
How it was run: (§4)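 Male C57BL/6 mice given i.p. pretreatment 30 min before intratracheal LPS 5 mg/kg, lungs taken at 6 h. IL-6 and TNF-α mRNA in lung tissue normalized to β-actin and expressed relative to the LPS group.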

[8] = test system: Mus musculus; test: Anti-inflammatory activity in LPS-induced C57BL/6 mouse model of acute lung injury assessed as inhibition of TNF-alpha levels in plasma at 20 mg/kg, ip pretreated for 30 mins followed by LPS challenge measured after 6 hrs by ELISA; type: functional, organism-based; conditions: C57/BL6; how it was run: as §3
[9] = target: Toll-like receptor 4 (Homo sapiens) (UniProt O00206); test: Binding affinity to TLR4 (unknown origin) by SPR analysis
How it was run: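 SPR: TLR4 protein in acetate buffer immobilized after activation with 40 mM EDC/10 mM sNHS. Compound dilutions in PBS with 0.1% SDS, 0.05% Tween-20 and 5% DMSO; first channel used as reference. Association 120 s, dissociation 120 s, 25 °C; KD derived from binding kinetics.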

[10] = test system: Peritoneal macrophage; test: Anti-inflammatory activity in ICR mouse peritoneal macrophages assessed inhibition of LPS-induced TNF-alpha production at 10 uM preincubated for 30 to 60 mins followed by LPS stimulation measured after 24 hrs by ELISA relative to control; type: functional; how it was run: as §1
[11] = test system: Mus musculus; test: Anti-inflammatory activity in LPS-induced C57BL/6 mouse model of acute lung injury assessed as inhibition of IL-6 mRNA levels in lung tissue at 20 mg/kg, ip pretreated for 30 mins followed by LPS challenge measured after 6 hrs by RT-PCR analysis; type: functional, organism-based; conditions: C57/BL6; how it was run: as §4
[12] = test system: Mus musculus; test: Anti-inflammatory activity in LPS-induced C57BL/6 mouse model of acute lung injury assessed as decrease in interstitial edema in lung tissue at 15 mg/kg, ip pretreated for 30 mins followed by LPS challenge measured after 6 hrs by hematoxylin and eosin staining-based light microscopic analysis; type: functional, organism-based; conditions: C57/BL6
[13] = test system: Mus musculus; test: Anti-inflammatory activity in LPS-induced C57BL/6 mouse model of acute lung injury assessed as inhibition of total cell count in BALF at 15 mg/kg, ip pretreated for 30 mins followed by LPS challenge measured after 6 hrs; type: functional, organism-based; conditions: C57/BL6
How it was run: (§5)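 Male C57BL/6 mice (n = 7) received 15 mg/kg i.p. in 200 µL, or vehicle, 30 min before intratracheal LPS 5 mg/kg; euthanized at 6 h. Total BALF cells counted as counts/ml. Lung MPO activity determined from absorbance change at 460 nm after a 30 min reaction and reported as U/g.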

[14] = test system: Mus musculus; test: Anti-inflammatory activity in LPS-induced C57BL/6 mouse model of acute lung injury assessed as decrease in lung tissue destruction at 15 mg/kg, ip pretreated for 30 mins followed by LPS challenge measured after 6 hrs by hematoxylin and eosin staining-based light microscopic analysis; type: functional, organism-based; conditions: C57/BL6
[15] = test system: Peritoneal macrophage; test: Anti-inflammatory activity in ICR mouse peritoneal macrophages assessed inhibition of LPS-induced TNF-alpha production preincubated for 30 to 60 mins followed by LPS stimulation measured after 24 hrs by ELISA; type: functional, cell-based; how it was run: as §1
[16] = test system: Mus musculus; test: Anti-inflammatory activity in LPS-induced C57BL/6 mouse model of acute lung injury assessed as decrease in thicken alveolar septa at 15 mg/kg, ip pretreated for 30 mins followed by LPS challenge measured after 6 hrs by hematoxylin and eosin staining-based light microscopic analysis; type: functional, organism-based; conditions: C57/BL6
[17] = test system: Mus musculus; test: Anti-inflammatory activity in LPS-induced C57BL/6 mouse model of acute lung injury assessed as inhibition of myeloperoxidase activity in lung tissue at 15 mg/kg, ip pretreated for 30 mins followed by LPS challenge measured after 6 hrs by H2O2 substrate based assay; type: functional, organism-based; conditions: C57/BL6; how it was run: as §5
[18] = test system: Mus musculus; test: Anti-inflammatory activity in LPS-induced C57BL/6 mouse model of acute lung injury assessed as decrease in pulmonary congestion in lung tissue at 15 mg/kg, ip pretreated for 30 mins followed by LPS challenge measured after 6 hrs by hematoxylin and eosin staining-based light microscopic analysis; type: functional, organism-based; conditions: C57/BL6
[19] = test system: Mus musculus; test: Anti-inflammatory activity in LPS-induced C57BL/6 mouse model of acute lung injury assessed as inhibition of TNF-alpha levels in BALF at 20 mg/kg, ip pretreated for 30 mins followed by LPS challenge measured after 6 hrs by ELISA; type: functional, organism-based; conditions: C57/BL6; how it was run: as §3

Chain of Toll-like receptor 4 (Homo sapiens) (O00206 whole entry): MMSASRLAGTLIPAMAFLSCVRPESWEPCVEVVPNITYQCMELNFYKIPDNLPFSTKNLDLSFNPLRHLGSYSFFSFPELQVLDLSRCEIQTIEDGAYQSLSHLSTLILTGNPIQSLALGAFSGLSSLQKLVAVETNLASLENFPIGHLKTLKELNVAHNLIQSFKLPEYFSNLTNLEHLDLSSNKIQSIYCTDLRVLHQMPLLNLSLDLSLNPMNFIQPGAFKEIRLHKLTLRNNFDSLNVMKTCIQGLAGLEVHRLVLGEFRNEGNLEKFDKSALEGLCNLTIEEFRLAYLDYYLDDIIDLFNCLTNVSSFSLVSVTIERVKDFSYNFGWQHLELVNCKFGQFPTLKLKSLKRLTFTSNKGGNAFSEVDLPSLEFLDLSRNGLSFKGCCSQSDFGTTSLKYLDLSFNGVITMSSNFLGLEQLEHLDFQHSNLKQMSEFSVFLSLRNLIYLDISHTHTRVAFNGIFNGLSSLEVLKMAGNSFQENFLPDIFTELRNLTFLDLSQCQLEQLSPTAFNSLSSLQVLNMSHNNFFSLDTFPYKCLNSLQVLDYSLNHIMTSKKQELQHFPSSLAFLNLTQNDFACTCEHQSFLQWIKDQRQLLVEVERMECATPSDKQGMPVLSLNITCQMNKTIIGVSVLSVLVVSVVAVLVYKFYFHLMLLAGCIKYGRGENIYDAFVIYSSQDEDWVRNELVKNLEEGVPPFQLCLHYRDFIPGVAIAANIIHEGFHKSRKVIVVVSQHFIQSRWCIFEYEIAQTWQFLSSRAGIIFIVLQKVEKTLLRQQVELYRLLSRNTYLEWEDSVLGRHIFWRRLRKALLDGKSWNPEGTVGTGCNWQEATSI

SMILES | inhibition [1] | other results
Cc1ncsc1/C=C/C(=O)NCCc1ccc(O)c(O)c1 | Active | –
C=CCOc1ccc(/C=C/C(=O)NCCc2ccccc2)cc1 | Active | –
COc1ccc(/C=C/C(=O)NCCc2ccccc2)cc1O | Active | –
COc1ccc(/C=C/C(=O)NCCc2ccccc2)cc1 | Active | –
COc1cc(OC)c(/C=C/C(=O)NCCc2ccccc2)c(OC)c1 | inactive | –
COc1cc(OC)c(OC)cc1/C=C/C(=O)NCCc1ccccc1 | inactive | –
COc1cc(/C=C/C(=O)NCCc2ccccc2)ccc1OCc1ccccc1 | Active | –
Cc1ncsc1/C=C/C(=O)N[C@@H](Cc1ccc(O)cc1)C(=O)OC(C)(C)C | – | Activity [2]: Active; Activity [3]: Active; inhibition [4]: Active; Activity [5]: Active; inhibition [6]: Active; inhibition [7]: Active; inhibition [8]: Active; Activity [9]: inactive; inhibition at 10 µM [10]: 82.6%; inhibition [11]: Active; Activity [12]: Active; inhibition [13]: Active; Activity [14]: Active; IC50 [15]: 2.05 µM; inhibition [15]: Dose-dependent effect; Activity [16]: Active; inhibition [17]: Active; Activity [18]: Active; inhibition [19]: Active
COc1ccc2cc(CCNC(=O)/C=C/c3scnc3C)[nH]c2c1 | inactive | –
CCCCCCCCCNC(=O)/C=C/c1scnc1C | inactive | –
COc1ccc(/C=C/C(=O)NCCc2ccccc2)cc1OCc1ccccc1 | inactive | –
CCCCCCCNC(=O)/C=C/c1scnc1C | inactive | –
COc1cc(/C=C/C(=O)NCCc2ccccc2)ccc1O | Active | –
O=C(/C=C/c1ccc2c(c1)OCO2)NCCc1ccccc1 | Active | –
Cc1ccc(/C=C/C(=O)NCCc2ccccc2)o1 | Active | –
Cc1ncsc1/C=C/C(=O)N[C@@H](Cc1ccccc1)C(=O)OC(C)(C)C | – | inhibition at 10 µM [10]: 68.7%
COc1cccc(/C=C/C(=O)NCCc2ccccc2)c1OC | inactive | –
O=C(/C=C/c1ccc(O)cc1)NCCc1ccccc1 | Active | –
Cc1ncsc1/C=C/C(=O)N[C@@H](Cc1ccc(O)cc1)C(=O)O | inactive | –
CCCCCCCCNC(=O)/C=C/c1scnc1C | inactive | –
COc1ccc(/C=C/C(=O)NCCc2ccccc2)c(OC)c1OC | inactive | –
CCOC(=O)[C@H](Cc1ccc(O)cc1)NC(=O)/C=C/c1scnc1C | – | inhibition at 10 µM [10]: 79.4%; IC50 [15]: 3.19 µM; inhibition [15]: Dose-dependent effect

SMILES | inhibition [1] | other results
O=C(/C=C/c1ccc(C(F)(F)F)cc1)NCCc1ccccc1 | inactive | –
Cc1ncsc1/C=C/C(=O)N[C@@H](Cc1ccccc1)C(=O)O | inactive | –
COc1cc(/C=C/C(=O)NCCc2ccccc2)ccc1OCc1ccc(C)cc1 | Active | –
CCCCCCCCCCNC(=O)/C=C/c1scnc1C | inactive | –
Cc1ncsc1/C=C/C(=O)NCCc1ccccc1 | – | inhibition at 10 µM [10]: 67.3%
Cc1ncsc1/C=C/C(=O)NCCCCc1ccccc1 | inactive | –
Cc1ccc(/C=C/C(=O)NCCc2ccccc2)s1 | Active | –
COc1ccc(/C=C/C(=O)NCCc2ccccc2)cc1OCc1ccc(C)cc1 | inactive | –
Cc1ncsc1/C=C/C(=O)NCCc1cc2ccccc2[nH]1 | inactive | –
Cc1ncsc1/C=C/C(=O)NCCc1ccc(O)cc1 | Active | –
Cc1ncsc1/C=C/C(=O)N1CCC(c2ccccc2)CC1 | inactive | –
COc1cc(/C=C/C(=O)NCCc2ccccc2)cc(Br)c1O | Active | –
O=C(/C=C/c1ccc(O)c(O)c1)OCCc1ccccc1 [CAFFEIC ACID PHENETHYL ESTER] | – | inhibition [4]: Active; inhibition [6]: Active; inhibition [8]: Active; inhibition [13]: Active; IC50 [15]: 4.31 µM; inhibition [17]: Active; inhibition [19]: Active
O=C(/C=C/c1ccc([N+](=O)[O-])cc1)NCCc1ccccc1 | inactive | –
COc1ccc(/C=C/C(=O)NCCc2ccccc2)cc1OC | Active | –
COc1cc(COc2cc(/C=C/C(=O)NCCc3ccccc3)ccc2OC)cc(OC)c1 | inactive | –
Cc1ncsc1/C=C/C(=O)NCCCc1ccccc1 | inactive | –
Cc1ncsc1/C=C(\C#N)C(=O)NCCc1ccccc1 | Active | –
O=C(/C=C/c1ccc(N2CCOCC2)cc1)NCCc1ccccc1 | Active | –
COc1cc(/C=C/C(=O)NCCc2ccccc2)cc(OC)c1OC | Active | –
O=C(/C=C/c1cccnc1)NCCc1ccccc1 | Active | –

— ChEMBL document CHEMBL4138215, “Discovery of caffeic acid phenethyl ester derivatives as novel myeloid differentiation protein 2 inhibitors for treatment of acute lung injury” (Eur J Med Chem, 2018)
